One molecule from ChEMBL document CHEMBL4311947, “Discovery of Novel Naphthylphenylketone and Naphthylphenylamine Derivatives as Cell Division Cycle 25B (CDC25B) Phosphatase Inhibitors: Design, Synthesis, Inhibition Mechanism, and in Vitro Efficacy against Melanoma Cell Lines” (J Med Chem, 2019) can be followed below.

Molecules are shown by their SMILES. The source made the active and inactive calls. No cut-off for these calls is given here.

Data set [1] has as its system A-375. Briefly: Induction of cell cycle arrest in human A375 cells assessed as increase in accumulation at subG1 phase at 10 uM after 16 hrs by propidium iodide staining based flow cytometric method. Format: functional. The procedure, abridged: (§1)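 Seeded at 3×10^5 cells/well for 24 h at 37°C, then exposed to 10 µM inhibitor or 0.5% (v/v) DMSO for 8 or 16 h. Trypsin-harvested, fixed in cold 70% ethanol at -20°C for 1 h, stained 30 min at 4°C with 50 µg/mL PI in non-lysis solution. Phase distribution (sub-G1, G0/G1, S, G2/M) read by FACScan; triplicate experiments, mean ± SE.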

Data set [2] has as its system A-375. Description: Induction of cell cycle arrest in human A375 cells assessed as increase in accumulation at G2/M phase at 10 uM after 16 hrs by propidium iodide staining based flow cytometric method. The format is functional. An outline of the steps:
as §1

The test system of data set [3] is A2058. Description: Induction of cell cycle arrest in human A2058 cells assessed as increase in accumulation at G2/M phase at 10 uM after 16 hrs by propidium iodide staining based flow cytometric method. Format: functional. The procedure, abridged:
as §1

The test system of data set [4] is A2058. Description: Induction of cell cycle arrest in human A2058 cells assessed as increase in accumulation at G2/M phase at 10 uM after 8 hrs by propidium iodide staining based flow cytometric method. Format: functional. The procedure, abridged:
as §1

The test system of data set [5] is A2058. Briefly: Induction of cell cycle arrest in human A2058 cells assessed as decrease in accumulation at G0/G1 phase at 10 uM after 8 hrs by propidium iodide staining based flow cytometric method. The format is functional. The procedure, abridged:
as §1

Data set [6] has as its system A-375. Briefly: Inhibition of colony formation in human A375 cells at 0.625 to 10 uM after 10 days by crystal violet staining based assay. The format is functional, cell-based. The procedure, abridged:
(§2)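 Seeded in duplicate at 4×10^2 cells/well; after 2–3 days treated with 0.5% (v/v) DMSO or 0.625–10 µM inhibitor for 10 days at 37°C. Stained 1 h with 1% crystal violet in 50% ethanol; colonies of ≥50 cells counted, expressed as percentage, mean ± SE of at least three experiments.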

A further data set concerns hTERT-BJ. Description: Cytotoxicity against human BJ-5ta cells at 10 uM measured up to 72 hrs by MTT assay. Format: cell-based. The procedure, abridged:
(§3)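 Cells seeded at 4×10^4/well, treated 24 h after plating with inhibitor or 0.5% (v/v) DMSO vehicle for 24, 48 or 72 h. MTT added, 3 h at 37°C under 5% CO2, formazan solubilised, absorbance at 570 nm. Viability in arbitrary units, mean ± SE of at least three independent experiments versus control. Cells grown in DMEM/10% FBS at 37°C, 5% CO2; BJ-5ta cultured in 4:1 DMEM/Medium 199 with hygromycin B.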

In data set [7] the test system is A2058. Description: Inhibition of colony formation in human A2058 cells at 0.625 to 10 uM after 10 days by crystal violet staining based assay. The format is functional, cell-based. The procedure, abridged:
as §2

In data set [8] the test system is A2058. Description: Cytotoxicity against human A2058 cells at 2.5 uM after 72 hrs by MTT assay. Format: functional, cell-based. An outline of the steps: as §3
Data set [9] concerns A2058. Briefly: Cytotoxicity against human A2058 cells at 5 uM after 48 hrs by MTT assay. Format: functional, cell-based. An outline of the steps:
as §3

Data set [10] deals with A2058. Description: Cytotoxicity against human A2058 cells at 50 uM after 48 hrs by MTT assay. The format is functional, cell-based. The procedure, abridged: as §3
Data set [11] has as its system A2058. Briefly: Cytotoxicity against human A2058 cells at 50 uM after 24 hrs by MTT assay. The format is functional, cell-based. An outline of the steps:
as §3

The target in data set [12] is T1, M-phase inducer phosphatase 1 (Homo sapiens, UniProt P30304).
T1 sequence (P30304 whole entry): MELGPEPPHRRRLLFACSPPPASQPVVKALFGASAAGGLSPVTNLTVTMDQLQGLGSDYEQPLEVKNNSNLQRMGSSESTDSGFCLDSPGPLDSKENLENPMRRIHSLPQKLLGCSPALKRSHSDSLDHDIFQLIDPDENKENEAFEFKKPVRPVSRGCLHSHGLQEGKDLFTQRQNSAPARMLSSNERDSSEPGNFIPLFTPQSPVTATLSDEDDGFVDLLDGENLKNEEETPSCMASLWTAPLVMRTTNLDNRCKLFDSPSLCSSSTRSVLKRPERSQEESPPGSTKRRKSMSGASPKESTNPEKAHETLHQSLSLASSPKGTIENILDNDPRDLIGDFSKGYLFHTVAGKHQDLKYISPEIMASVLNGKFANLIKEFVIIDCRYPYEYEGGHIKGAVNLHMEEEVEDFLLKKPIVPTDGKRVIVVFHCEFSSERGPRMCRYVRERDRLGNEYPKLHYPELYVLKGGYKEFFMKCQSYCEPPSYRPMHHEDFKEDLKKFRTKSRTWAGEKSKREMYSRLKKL
Briefly: Inhibition of N-terminal His6-tagged human CDC25A (336 to 508 residues) expressed in Escherichia coli BL21(DE3) cells using OMFP as substrate by double reciprocal Lineweaver-Burk plot analysis. An outline of the steps: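 Recombinant CDC25 form (15–25 nM) in 20 mM Tris-HCl pH 7.8, 0.5 mM TCEP, 1% (v/v) DMSO, with or without inhibitor. Reaction started with 0.5–25 µM OMFP; O-methylfluorescein formation followed continuously at 30°C (ex 485/em 530 nm). Initial rates (AU/min) analysed in Lineweaver-Burk plots for Vmax, KM and mechanism; Ki averaged from at least three independent experiments, only roughly estimated for mixed inhibition.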

Data set [13] deals with T2, M-phase inducer phosphatase 2 (Homo sapiens) (UniProt P30305).
T2 sequence (whole entry): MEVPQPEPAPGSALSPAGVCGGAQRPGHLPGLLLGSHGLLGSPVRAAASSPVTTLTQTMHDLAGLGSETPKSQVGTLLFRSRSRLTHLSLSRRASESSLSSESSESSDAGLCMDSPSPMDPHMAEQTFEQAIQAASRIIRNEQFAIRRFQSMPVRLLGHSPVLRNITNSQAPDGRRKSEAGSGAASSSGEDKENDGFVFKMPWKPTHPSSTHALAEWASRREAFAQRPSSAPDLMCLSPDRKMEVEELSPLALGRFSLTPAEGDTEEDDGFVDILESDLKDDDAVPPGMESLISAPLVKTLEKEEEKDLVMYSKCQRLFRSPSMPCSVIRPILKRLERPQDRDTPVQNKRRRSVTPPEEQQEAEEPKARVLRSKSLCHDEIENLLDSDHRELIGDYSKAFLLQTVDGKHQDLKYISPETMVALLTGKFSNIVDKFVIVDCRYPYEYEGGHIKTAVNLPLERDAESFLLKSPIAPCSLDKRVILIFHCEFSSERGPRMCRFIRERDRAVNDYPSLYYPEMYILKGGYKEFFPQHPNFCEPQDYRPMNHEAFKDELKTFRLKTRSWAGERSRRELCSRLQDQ
Briefly: Inhibition of CDC25B in human A2058 cells assessed as increase in phosphorylated cdk1 level at 10 uM after 8 hrs by Western blot analysis. The format is cell-based. The procedure, abridged: (§4)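 After 24 h at 3×10^5 cells, 8 h treatment with 10 µM inhibitor or 0.5% DMSO. Lysis in ice-cold modified RIPA with Na3VO4, NaF and protease inhibitors; Bradford-normalised equal protein on 12% SDS-PAGE. Rabbit polyclonal anti-p-Cdk1 overnight at 4°C, HRP secondary, ECL detection; β-actin loading control.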

Data set [14] addresses T2, M-phase inducer phosphatase 2 (Homo sapiens). Description: Inhibition of CDC25B in human A375 cells assessed as increase in phosphorylated cdk1 level at 10 uM after 8 hrs by Western blot analysis. The format is cell-based. An outline of the steps: as §4

For the molecule `CCOC(=O)c1cccc(Nc2cc(OC)cc3ccccc23)c1`, the result with A-375 [1], in the data set on A2058 [3], with A2058 [4], with A2058 [5], with A2058 [8] and in the data set with A2058 [9] was Active. In addition, the result with A2058 [10] and in the data set on A2058 [11] was Active. Besides, the outcome in the data set with A-375 [2] was inactive. For the same molecule, the inhibition entry (in the data set on A-375 [6]; in the data set with A2058 [7]; in data set [13]; in [14]) was “Active” throughout. The Activity result with hTERT-BJ is listed as “Non-Toxic”. The molecule also showed an inhibition constant (Ki) in data set [12] of 3 µM.
